How the values were obtained:
Type in all cases: functional, cell-based
MDA-MB-435 = assay: Cytotoxicity against human MDA-MB-435 cells after 72 hrs by MTT assay; details: MDA-MB-435, 72 h
In short: (§1)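 Cells grown in RPMI 1640 with 10% FBS, 2 mM glutamine, streptomycin and penicillin at 37 C, 5% CO2. Seeded at 10^5 cells/well (adherent) or 0.3 × 10^6 cells/well (suspension). After 24 h, compounds in DMSO (0.39-25 μg/mL) added; doxorubicin (0.01-0.58 μg/mL) as positive control. After 69 h, MTT 0.5 mg/mL for 3 h. Formazan dissolved in DMSO, A595 read, IC50 by nonlinear regression.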

SF-295 = assay: Cytotoxicity against human SF295 cells after 72 hrs by MTT assay; details: SF-295, 72 h; in short: as §1
HCT-8 = assay: Cytotoxicity against human HCT8 cells after 72 hrs by MTT assay; details: HCT-8, 72 h; in short: as §1
HL-60 = assay: Cytotoxicity against human HL60 cells after 72 hrs by MTT assay; details: HL-60, 72 h; in short: as §1

SMILES	IC50 (MDA-MB-435)	IC50 (SF-295)	IC50 (HCT-8)	IC50 (HL-60)
C=CC(=C)CC[C@]1(C)[C@H](C)[C@@H](O)[C@H](OC(=O)/C=C\C=C\CCCCC)[C@@]23C(=C[C@H](O)C[C@@H]12)[C@@H](OC(C)=O)O[C@@H]3OC(C)=O (relative stereo) [CASEARUPESTRIN A]	0.36 µM	0.36 µM	0.13 µM	0.1 µM
C=CC(=C)CC[C@]1(C)[C@H](C)[C@@H](OC(=O)/C=C\C=C\CCCCC)[C@H](OC(C)=O)[C@@]23C(=C[C@H](OC(C)=O)C[C@@H]12)[C@@H](OC(C)=O)O[C@@H]3OC(C)=O	> 5 µM	> 5 µM	> 5 µM	> 5 µM
COc1cccc2c1C(=O)c1c(O)c3c(c(O)c1C2=O)C[C@@](O)(C(=O)CO)C[C@@H]3O[C@H]1C[C@H](N)[C@H](O)[C@H](C)O1 [DOXORUBICIN]		0.4 µM		0.04 µM
C=CC(=C)CC[C@]1(C)[C@H](C)[C@@H](OC(C)=O)[C@H](OC(=O)/C=C\C=C\CCCCC)[C@@]23C(=C[C@H](OC(C)=O)C[C@@H]12)[C@@H](OC(C)=O)O[C@@H]3OC(C)=O	> 5 µM	> 5 µM	> 5 µM	4.3 µM
C=CC(=C)CC[C@]1(C)[C@H](C)[C@@H](OC(=O)/C=C\C=C\CCCCC)[C@H](OC(C)=O)[C@@]23C(=C[C@H](O)C[C@@H]12)[C@@H](OC(C)=O)O[C@@H]3OC(C)=O (relative stereo) [CASEARUPESTRIN D]	0.93 µM	0.43 µM	0.25 µM	0.25 µM
C=CC(=C)CC[C@]1(C)[C@H](C)[C@@H](OC(=O)/C=C\C=C\CCCCC)[C@H](O)[C@@]23C(=C[C@H](O)C[C@@H]12)[C@@H](OC(C)=O)O[C@@H]3OC(C)=O (relative stereo) [CASEARUPESTRIN B]	1.3 µM	0.8 µM	0.28 µM	0.85 µM
C=CC(=C)CC[C@]1(C)[C@H](C)[C@@H](OC(=O)/C=C\C=C\CCCCC)[C@H](O)[C@@]23C(=C[C@H](O)C[C@@H]12)[C@@H](OC)O[C@@H]3OC(C)=O (relative stereo) [CASEARUPESTRIN C]	> 5 µM	> 5 µM	> 5 µM	> 5 µM
